Laboratory results taken from ChEMBL document CHEMBL4038343, “Dual MET and SMO Negative Modulators Overcome Resistance to EGFR Inhibitors in Human Nonsmall Cell Lung Cancer” (J Med Chem, 2017).
Active and inactive are the calls of the source. No cut-off for these calls is given here.

Tests used:
[1] = system: Protein smoothened (Homo sapiens), Q99835 [V404M]; assay: Displacement of [3H]-cyclopamine from SMO V404M mutant in gefitinib resistant human HCC827 cells at 10 uM by scintillation counting
HCC827 [2] = assay: Antitumor activity against gefitinib resistant human HCC827 cells xenografted in balb/c athymic nu/nu mouse assessed as decrease in tumor size at 15 mg/kg/day, po; assay type: functional, organism-based
Procedure, shortened: (§1)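 Female balb/c nu/nu mice, 4–6 weeks old, given 10^7 HCC827 cells s.c. in 1:1 Matrigel/medium; at 150 mm3 tumors, 3-weekly escalating oral gefitinib (18.7 to 150 mg/kg/day) over 4 months until resistance (>25% regrowth from maximal reduction); then randomized to oral test agent at fixed daily dose; tumor volume (π/6 × larger × smaller²) every other day.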

[3] = molecular target: Hepatocyte growth factor receptor (Homo sapiens) (UniProt P08581); assay: Inhibition of MET phosphorylation at Tyr1234/1235 in gefitinib resistant human HCC827 cells at 0.05 to 0.1 uM after 72 hrs by Western blotting method
Procedure, shortened: (§2)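 HCC827-GR cells treated 72 h; lysates in RIPA or Tween-20 buffer, protein equalized by Bradford, Western blotting with antibodies to p-MAPK44/42 (Thr202/Tyr204), MAPK, p-AKT (Ser473), AKT, p-MET (Tyr1234/1235), MET, SMO, GLI1, α-tubulin; ECL detection; triplicate.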

[4] = system: Protein smoothened (Homo sapiens), Q99835 [V404M]; assay: Inhibition of SMO V404M mutant in gefitinib resistant human HCC827 cells assessed as decrease in GLI1 activity by GLI1 luciferase reporter assay
Procedure, shortened: (§3)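 HCC827-GR cells seeded serum-free, cotransfected at 50% confluence with GLI1-firefly luciferase reporter plus pRL-TK Renilla (Lipofectamine 2000, triplicate); after 8 h medium switched to compound, with or without 100 nM SAG; about 48 h post-transfection dual-luciferase read; firefly normalized to Renilla as fold over control; three independent experiments.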

HCC827 [5] = assay: Antitumor activity against gefitinib resistant human HCC827 cells xenografted in balb/c athymic nu/nu mouse assessed as decrease in tumor size at 15 mg/kg/day, po in presence of gefitinib; assay type: functional, organism-based
Procedure, shortened: (§4)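 HCC827 s.c. xenografts (10^7 cells in Matrigel) in female balb/c nu/nu mice made gefitinib-resistant by 3-weekly escalating oral gefitinib (18.7–150 mg/kg/day); gefitinib then continued at its last maximal dose with oral compound at fixed daily dose; tumor volume by calipers (π/6 × larger × smaller²) and body weight on alternate days.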

HCC827 [6] = assay: Downregulation of SMO expression in gefitinib resistant human HCC827 cells at 0.05 to 0.1 uM after 72 hrs by Western blotting method; assay type: functional, cell-based; procedure, shortened: as §2
HCC827 [7] = assay: Effect on total AKT levels in gefitinib resistant human HCC827 cells at 0.05 to 0.1 uM after 72 hrs by Western blotting method; assay type: ADME, cell-based; settings: hcc827, 72 h; procedure, shortened: as §2
[8] = system: Protein smoothened (Homo sapiens), Q99835 [V404M]; assay: Inhibition of SMO V404M mutant in gefitinib resistant human HCC827 cells assessed as decrease in GLI1 activity at 2 uM by GLI1 luciferase reporter assay relative to control; procedure, shortened: as §3
[9] = system: Protein smoothened (Homo sapiens), Q99835 [V404M]; assay: Inhibition of SMO V404M mutant in gefitinib resistant human HCC827 cells assessed as decrease in GLI1 activity at 2 to 60 uM in presence of SMO agonist SAG by GLI1 luciferase reporter assay; procedure, shortened: as §3
HCC827 [10] = assay: Induction of apoptosis in gefitinib resistant human HCC827 cells at 0.5 uM after 72 hrs by annexin V-FITC-propidium iodide staining-based flow cytometry method relative to control; assay type: functional
Procedure, shortened: (§5)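 HCC827-GR cells treated 72 h, trypsinized, resuspended at 1 × 10^6/mL in binding buffer, stained 30 min at RT in dark with annexin V-FITC and propidium iodide; FACSCalibur flow cytometry (488 nm excitation; 530 nm FITC, 670 nm PI); mean of three wells from a representative experiment.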

HCC827 [11] = assay: Antitumor activity against gefitinib resistant human HCC827 cells xenografted in balb/c athymic nu/nu mouse assessed as decrease in tumor size at 15 mg/kg/day, po in presence of gefitinib
[12] = molecular target: Hepatocyte growth factor receptor (Homo sapiens) (UniProt P08581); assay: Inhibition of MET in gefitinib resistant human HCC827 cells assessed as decrease in AKT phosphorylation at Ser473 at 0.05 to 0.1 uM after 72 hrs by Western blotting method; procedure, shortened: as §2
HCC827 [13] = assay: Antiproliferative activity against gefitinib resistant EGFR-mutated human HCC827 cells after 72 hrs by MTT assay; assay type: functional, cell-based; settings: for IC50: HCC827, 72 h
Protein smoothened [14] = molecular target: Protein smoothened (Homo sapiens, UniProt Q99835); assay: Displacement of [3H]-cyclopamine from human wild-type SMO receptor expressed in HEK293T cell membranes by liquid scintillation spectrometry; parameters: species or system HEK-293T
Homo sapiens = organism: Homo sapiens; assay: Inhibition of MET/SMO V404M mutant in gefitinib resistant human HCC827 cells assessed as decrease in vimentin expression at 0.05 to 0.1 uM after 72 hrs by Western blotting method
[15] = system: Protein smoothened (Homo sapiens), Q99835 [V404M]; assay: Inhibition of SMO V404M mutant in gefitinib resistant human HCC827 cells assessed as decrease in GLI1 activity at 60 uM by GLI1 luciferase reporter assay relative to control; procedure, shortened: as §3
Protein smoothened [16] = molecular target: Protein smoothened (Homo sapiens, UniProt Q99835, V404M); assay: Displacement of [3H]-cyclopamine from SMO V404M mutant in gefitinib resistant human HCC827 cells by scintillation counting
HCC827 [17] = assay: Effect on total MAPK levels in gefitinib resistant human HCC827 cells at 0.05 to 0.1 uM after 72 hrs by Western blotting method; assay type: ADME, cell-based; settings: hcc827, 72 h; procedure, shortened: as §2
[18] = molecular target: Hepatocyte growth factor receptor (Homo sapiens) (UniProt P08581); assay: Inhibition of MET in gefitinib resistant human HCC827 cells assessed as decrease in MAPK44/42 phosphorylation at Thr202/Tyr204 at 0.05 to 0.1 uM after 72 hrs by Western blotting method; procedure, shortened: as §2
[19] = Plasma concentration in balb/c athymic nu/nu mouse at 20 mg/kg, po measured after 5 hrs; assay type: ADME, organism-based
HCC827 [20] = assay: Induction of apoptosis in gefitinib resistant human HCC827 cells at 0.1 uM after 72 hrs by annexin V-FITC-propidium iodide staining-based flow cytometry method relative to control; assay type: functional; procedure, shortened: as §5
HCC827 [21] = assay: Antitumor activity against gefitinib resistant human HCC827 cells xenografted in balb/c athymic nu/nu mouse assessed as decrease in tumor size at 20 mg/kg/day, po; assay type: functional, organism-based; procedure, shortened: as §1
HCC827 [22] = assay: Induction of apoptosis in gefitinib resistant human HCC827 cells at 0.01 to 1 uM after 72 hrs by annexin V-FITC-propidium iodide staining-based flow cytometry method relative to control; assay type: functional, cell-based; procedure, shortened: as §5
HCC827 [23] = assay: Effect on total MAPK levels in gefitinib resistant human HCC827 cells at 0.1 to 0.5 uM after 72 hrs by Western blotting method; assay type: ADME, cell-based; settings: hcc827, 72 h; procedure, shortened: as §2
HCC827 [24] = assay: Effect on total AKT levels in gefitinib resistant human HCC827 cells at 0.1 to 0.5 uM after 72 hrs by Western blotting method; assay type: ADME, cell-based; settings: hcc827, 72 h; procedure, shortened: as §2
HCC827 [25] = assay: Antitumor activity against gefitinib resistant human HCC827 cells xenografted in balb/c athymic nu/nu mouse assessed as decrease in tumor size at 20 mg/kg/day, po in presence of gefitinib
HCC827 [26] = assay: Downregulation of SMO expression in gefitinib resistant human HCC827 cells at 0.1 to 0.5 uM after 72 hrs by Western blotting method; assay type: functional, cell-based; procedure, shortened: as §2
HCC827 [27] = assay: Antitumor activity against gefitinib resistant human HCC827 cells xenografted in balb/c athymic nu/nu mouse assessed as decrease in tumor size at 20 mg/kg/day, po in presence of gefitinib; assay type: functional, organism-based; procedure, shortened: as §4

Sequence of Protein smoothened (Homo sapiens), Q99835 [V404M] (Q99835 whole entry V404M): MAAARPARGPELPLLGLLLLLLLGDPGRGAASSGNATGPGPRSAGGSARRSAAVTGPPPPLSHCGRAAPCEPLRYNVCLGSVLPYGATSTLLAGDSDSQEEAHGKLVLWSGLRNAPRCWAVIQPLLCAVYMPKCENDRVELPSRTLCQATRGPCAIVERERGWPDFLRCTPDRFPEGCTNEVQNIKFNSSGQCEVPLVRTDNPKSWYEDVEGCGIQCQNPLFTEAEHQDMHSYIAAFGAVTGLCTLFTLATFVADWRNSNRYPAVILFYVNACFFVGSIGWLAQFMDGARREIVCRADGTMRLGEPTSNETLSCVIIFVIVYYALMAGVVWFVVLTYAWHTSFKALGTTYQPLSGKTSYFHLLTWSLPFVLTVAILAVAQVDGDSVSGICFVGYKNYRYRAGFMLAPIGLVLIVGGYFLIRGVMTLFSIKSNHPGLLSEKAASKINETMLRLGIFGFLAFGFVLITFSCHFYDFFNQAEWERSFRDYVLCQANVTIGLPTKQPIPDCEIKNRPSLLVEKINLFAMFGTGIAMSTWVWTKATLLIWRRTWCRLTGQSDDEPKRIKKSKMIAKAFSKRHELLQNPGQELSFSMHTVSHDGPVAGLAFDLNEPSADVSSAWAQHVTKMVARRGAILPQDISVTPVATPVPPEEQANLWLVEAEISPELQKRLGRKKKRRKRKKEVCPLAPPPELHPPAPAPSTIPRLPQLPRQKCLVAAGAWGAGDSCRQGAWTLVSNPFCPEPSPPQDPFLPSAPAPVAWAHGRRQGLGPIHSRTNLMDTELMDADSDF
Sequence of Hepatocyte growth factor receptor (Homo sapiens) (P08581 whole entry): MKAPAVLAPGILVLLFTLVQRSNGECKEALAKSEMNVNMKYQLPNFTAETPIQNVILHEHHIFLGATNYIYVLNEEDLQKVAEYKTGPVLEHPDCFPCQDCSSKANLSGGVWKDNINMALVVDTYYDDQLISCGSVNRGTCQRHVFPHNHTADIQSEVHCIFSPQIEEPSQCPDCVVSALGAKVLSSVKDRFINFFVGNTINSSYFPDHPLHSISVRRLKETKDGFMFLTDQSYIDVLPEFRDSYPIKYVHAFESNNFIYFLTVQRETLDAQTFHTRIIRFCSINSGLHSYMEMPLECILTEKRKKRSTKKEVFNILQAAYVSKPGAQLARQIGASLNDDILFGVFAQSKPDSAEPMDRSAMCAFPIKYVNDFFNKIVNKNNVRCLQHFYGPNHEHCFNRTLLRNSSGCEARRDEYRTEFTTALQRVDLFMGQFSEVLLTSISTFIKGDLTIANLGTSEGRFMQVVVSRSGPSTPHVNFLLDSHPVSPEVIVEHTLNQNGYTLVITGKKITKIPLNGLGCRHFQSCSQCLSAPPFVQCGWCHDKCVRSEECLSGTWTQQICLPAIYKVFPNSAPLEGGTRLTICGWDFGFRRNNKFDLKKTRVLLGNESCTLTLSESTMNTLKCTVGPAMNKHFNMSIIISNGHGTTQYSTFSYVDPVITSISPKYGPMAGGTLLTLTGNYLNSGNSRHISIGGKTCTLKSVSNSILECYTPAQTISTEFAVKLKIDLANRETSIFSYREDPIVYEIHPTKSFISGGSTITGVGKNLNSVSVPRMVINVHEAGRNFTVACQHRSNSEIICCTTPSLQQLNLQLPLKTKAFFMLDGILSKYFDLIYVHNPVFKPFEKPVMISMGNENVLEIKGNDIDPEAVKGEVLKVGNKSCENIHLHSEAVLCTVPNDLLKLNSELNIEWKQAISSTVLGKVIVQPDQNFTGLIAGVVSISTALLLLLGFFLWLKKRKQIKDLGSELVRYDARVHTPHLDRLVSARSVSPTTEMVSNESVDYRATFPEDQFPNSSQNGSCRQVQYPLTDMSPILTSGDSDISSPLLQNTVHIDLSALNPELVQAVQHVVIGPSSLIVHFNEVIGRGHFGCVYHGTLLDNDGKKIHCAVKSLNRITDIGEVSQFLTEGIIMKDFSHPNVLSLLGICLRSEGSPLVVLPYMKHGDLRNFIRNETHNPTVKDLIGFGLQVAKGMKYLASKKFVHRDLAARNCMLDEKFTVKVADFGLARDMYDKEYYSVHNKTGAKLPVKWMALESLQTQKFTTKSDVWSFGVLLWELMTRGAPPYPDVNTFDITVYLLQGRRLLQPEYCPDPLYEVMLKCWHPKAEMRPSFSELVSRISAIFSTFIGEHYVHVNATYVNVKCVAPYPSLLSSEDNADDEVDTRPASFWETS
Sequence of Protein smoothened (Homo sapiens, UniProt Q99835, V404M) (Q99835 28-787 V404M limits assumed): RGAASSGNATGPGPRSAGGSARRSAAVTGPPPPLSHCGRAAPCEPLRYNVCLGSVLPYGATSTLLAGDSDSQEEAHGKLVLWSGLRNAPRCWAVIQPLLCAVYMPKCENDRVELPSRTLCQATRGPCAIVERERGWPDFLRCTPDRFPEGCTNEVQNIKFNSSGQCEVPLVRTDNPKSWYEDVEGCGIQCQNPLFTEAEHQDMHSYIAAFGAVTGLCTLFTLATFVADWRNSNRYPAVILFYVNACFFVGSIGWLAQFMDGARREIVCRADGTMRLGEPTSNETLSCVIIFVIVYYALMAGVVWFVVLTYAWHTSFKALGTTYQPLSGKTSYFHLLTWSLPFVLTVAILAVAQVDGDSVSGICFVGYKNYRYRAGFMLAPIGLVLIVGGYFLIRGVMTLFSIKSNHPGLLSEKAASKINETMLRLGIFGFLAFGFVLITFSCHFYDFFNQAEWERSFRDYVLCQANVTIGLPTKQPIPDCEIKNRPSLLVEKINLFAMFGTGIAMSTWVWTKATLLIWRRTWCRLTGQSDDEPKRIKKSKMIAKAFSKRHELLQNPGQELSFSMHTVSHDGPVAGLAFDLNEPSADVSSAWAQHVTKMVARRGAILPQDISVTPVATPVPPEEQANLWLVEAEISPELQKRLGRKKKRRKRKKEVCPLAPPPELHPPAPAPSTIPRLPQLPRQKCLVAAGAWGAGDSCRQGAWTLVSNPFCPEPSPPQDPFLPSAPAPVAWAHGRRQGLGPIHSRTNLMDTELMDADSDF
Sequence of Protein smoothened (Homo sapiens, UniProt Q99835) (Q99835 whole entry): as the sequence (Q99835 whole entry V404M) above, with M404V counted along it

Row | inhibition [1] | inhibition [4] | inhibition [8] [%] | inhibition [9] | inhibition [15] [%] | Ki (Protein smoothened [16]) [nM] | SMILES | further results
1 | inactive |  |  |  |  |  | Cc1cccc(C(=O)Nc2ccc(C(=O)NNC3C(=O)Nc4ccccc43)cc2)c1 (stereo not given) | 
2 |  | Dose-dependent effect | 25 to 50 | inactive | 10 to 100 | 53.1 | Cn1cnc(-c2cc3nccc(Oc4ccc(NC(=S)NC(=O)Cc5ccccc5)cc4F)c3s2)c1 | Activity (HCC827 [2]): Active; inhibition [3]: Active; Activity (HCC827 [5]): Active; Activity (HCC827 [6]): Active; Activity (HCC827 [7]): Non-Toxic; Activity (HCC827 [10]): 84%; Activity (HCC827 [11]): Active; inhibition [12]: Active; Activity (HCC827 [13]): Dose-dependent effect; IC50 (HCC827 [13]): 80 nM; Ki (Protein smoothened [14]): 41.7 nM; inhibition (Homo sapiens): Active; Activity (HCC827 [17]): Non-Toxic; inhibition [18]: Active; concentration at 5 h [19]: 800 nM; Activity (HCC827 [20]): 62%
3 |  | Dose-dependent effect | 25 to 50 | inactive | 10 to 100 | 46.2 | CSc1cccc(Nc2ncc3cc(-c4c(Cl)cccc4Cl)c(=O)n(C)c3n2)c1 | 
4 |  | Dose-dependent effect | 25 to 50 | inactive | 10 to 100 | 168 | O=C(NNC(=O)c1ccc([N+](=O)[O-])cc1)C(=O)c1c[nH]c2ccccc12 | 
5 | inactive |  |  |  |  |  | O=C(CCCCCC(=O)N/N=C/c1cc2c(cc1[N+](=O)[O-])OCO2)N/N=C/c1cc2c(cc1[N+](=O)[O-])OCO2 | 
6 |  | Dose-dependent effect | 25 to 50 | inactive | 10 to 100 | 87.6 | Cc1ccc(F)c(NC(=O)Nc2ccc(-c3cccc4[nH]nc(N)c34)cc2)c1 [LINIFANIB] | 
7 | inactive |  |  |  |  |  | CCOc1ccn(-c2ccc(F)cc2)c(=O)c1C(=O)Nc1ccc(Oc2ccnc(N)c2Cl)c(F)c1 | 
8 |  | Dose-dependent effect | 25 to 50 | inactive | 10 to 100 | 46.5 | CCN1CCN(c2ccc(Nc3cc(N(C)C(=O)Nc4c(Cl)c(OC)cc(OC)c4Cl)ncn3)cc2)CC1 [INFIGRATINIB] | 
9 |  | Dose-dependent effect | 25 to 50 | inactive | 10 to 100 | 66.8 | COc1cc2c(Oc3ccc(NC(=O)C4(C(=O)Nc5ccc(F)cc5)CC4)cc3F)ccnc2cc1OCCCN1CCOCC1 [FORETINIB] | Activity (HCC827 [21]): Active; Activity (HCC827 [22]): Active; Activity (HCC827 [23]): Non-Toxic; Activity (HCC827 [24]): Non-Toxic; Activity (HCC827 [25]): Active; Activity (HCC827 [26]): Active; Activity (HCC827 [13]): Dose-dependent effect; IC50 (HCC827 [13]): 500 nM; Ki (Protein smoothened [14]): 59.7 nM; Activity (HCC827 [27]): Active
10 |  | Dose-dependent effect | 25 to 50 | inactive | 10 to 100 | 188 | COc1cc2ncnc(Oc3cccc(NC(=O)Nc4cc(C(C)(C)C(F)(F)F)on4)c3)c2cc1OC [CEP-32496] | 
11 |  | Dose-dependent effect | 25 to 50 | inactive | 10 to 100 | 50.4 | Cc1ccc(NC(=O)CN2C(=O)/C(=N/NC(=O)c3cc(Br)ccc3O)c3ccccc32)cc1 | 
12 | inactive |  |  |  |  |  | CC(C)(O)CC(=O)NCCn1ccc2ncnc(Nc3ccc(Oc4cccc(C(F)(F)F)c4)c(Cl)c3)c21 | 
